PMC5940269 (The Journal of Experimental Medicine, 2018)
Where two headings read alike, the source gives them in different places.

Key:
SCW-induced arthritis = assay: Streptococcal cell wall; type: in vivo, rat; settings: for paw swelling: oral gavage 2×/day from day 9, CDD-450 5 or 10 mg/kg, CDD-110 1.5 mg/kg
Summary of the method: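 Adult female Lewis rats (180 g) received SCW preparation i.p. at 15 mg/kg, and acute paw edema was tracked on days 2–8. Paw volume was measured by plethysmometer every other day to day 21, and hind paws were scanned by µCT at day 21.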

WT or NOMID BMMs = assay: mRNA stability; type: cell-based, mouse; settings: LPS 3 h then 1 µg/ml actinomycin D plus inhibitor
Summary of the method: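 WT and NOMID BMMs were stimulated with 100 ng/ml LPS for 3 h, then exposed simultaneously to 1 µg/ml actinomycin D and test compound, MK2 inhibitor or IKK2 inhibitor. Cells were lysed at 0, 2, 4 or 6 h. After RNA extraction and reverse transcription, SYBR green qPCR tracked decay of IL-1β, IL-6, NLRP3 and TNF-α mRNA. Triplicates, ≥3 independent experiments.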

p38α–PRAK = p38α–PRAK (Homo sapiens, UniProt Q16539); assay: p38α–MK2 and p38α–PRAK assays; type: biochemical
p38α–ATF2 = assay: p38α–MK2 and p38α–ATF2 assays; type: biochemical
p38α–MK2 complex = assay: Surface plasmon resonance analysis of p38α binding to immobilized MK2; settings: 10 nM p38α, immobilized GST-MK2
193 kinases = assay: Kinase selectivity across the human kinome; type: biochemical; settings: CDD-450 tested at 5 µM
p38β = p38β (Homo sapiens, UniProt Q15759); assay: Kinase selectivity, p38β; type: biochemical; settings: CDD-450 tested at 5 µM
[1] = tested on: WT and NOMID bone marrow macrophages (BMMs); assay: qPCR/Western analysis of LPS-induced expression in BMMs; type: cell-based, mouse; settings: for IL-18 expression: in vitro
Summary of the method: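 WT and NOMID BMMs were preincubated 1 h with test compound or IKK2 inhibitor (0.5% DMSO final), then given 100 ng/ml LPS for 3 or 8 h. Transcripts were measured by SYBR green qPCR after RNA extraction and reverse transcription. Protein (NLRP3, pro-caspase-1) was measured by Western blot of RIPA lysates. Triplicates, ≥3 independent experiments.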

MK2 phosphorylation = assay: Western blot of LPS-stimulated MK2 phosphorylation in BMMs; type: cell-based, mouse; settings: 10 µM CDD-450, 100 ng/ml LPS, WT BMMs
WT and NOMID BMMs = assay: IL-1β secretion by LPS-primed BMMs; type: cell-based, mouse; settings: 100 ng/ml LPS 3 h; WT cells plus 15 µM nigericin 30 min
Summary of the method: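 BMMs were derived over ~5 d in 1:10 CMG 14-12 supernatant (M-CSF source), plated at 10^4/well and kept 24 h. They were pretreated 1 h with vehicle (0.5% DMSO final), test compound or IKK2 inhibitor, then given 100 ng/ml LPS for 3 h without a media change. WT cells then received 15 µM nigericin for 30 min. IL-1β in conditioned media was measured by ELISA; triplicates, ≥3 independent experiments.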

[2] = tested on: NLRP3 inflammasome / caspase-1; assay: Microscopic analysis of active caspase-1; type: cell-based, mouse; settings: LPS-primed cells, 15 µM nigericin with 10 µM CDD-450, 30 min
Summary of the method: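 BMMs were plated at 5 × 10^4/well for 24 h, primed with 100 ng/ml LPS for 3 h, then treated 30 min with 10 µM test compound and/or 15 µM nigericin. Active caspase-1 was labelled with FLICA FAM-YVAD-FMK (30 min, 37°C). Cells were washed, fixed in 10% buffered formalin and DAPI-counterstained, then imaged by fluorescence microscopy with image analysis.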

[3] = Cytotoxicity at efficacious concentrations; type: cell-based; settings: efficacious concentrations tested in this study; not depicted
[4] = tested on: LPS-induced TNF-α expression; assay: LPS-induced TNF-α production in mice fed inhibitor chow; type: in vivo; settings: CDD-450 chow 1,000 ppm; LPS 0.025 mg/kg for 1 h
Summary of the method: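 Eight-week-old WT female mice (six/group) were fed normal chow or inhibitor chow (1,000 or 516 ppm). At the indicated weeks they were challenged i.v. with Salmonella typhosa LPS, 0.025 mg/kg in saline. Blood was collected by cardiac puncture 60 min later, and serum TNF-α was measured by ELISA.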

[5] = Body weight of WT mice on CDD-450 chow; type: in vivo
NOMID^c mice = assay: NOMID^c mice; type: in vivo; settings: CDD-450 chow
Summary of the method: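 Nlrp3fl(D301N)/+;Cre-ERTM mice (C57BL/6) were given tamoxifen i.p., 75 mg/kg every other day, three times weekly for 2 wk; Cre-ERTM littermates were controls. Three-month-old mice received normal or compound chow from 3 d before tamoxifen. Body weight (10–11/group) and survival (12–13/group) were scored every 2–3 d. Endpoint was 4 wk later: decalcified 5-µm bone sections were TRAP-stained and osteoclasts counted on trabecular and cortical surfaces (4–6 mice/group).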

WT BMMs = assay: Osteoclast formation in vitro induced by RANKL; type: cell-based, mouse; settings: 50 ng/ml RANKL for 4 d
Summary of the method: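 WT BMMs were plated at 5 × 10^3/well in 1:50 CMG supernatant plus RANKL with DMSO or test compound for 4 d, medium changed every other day, at 37°C, 5% CO2. Cells were fixed 10 min in 3.7% formaldehyde/0.1% Triton X-100, then TRAP-stained 30 min at room temperature. TRAP+ cells with ≥3 nuclei were scored as osteoclasts. Triplicates, ≥3 independent experiments.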

[6] = tested on: human PBMC from CAPS patients and healthy control; assay: IL-1β production and mRNA stability in human PBMC; type: cell-based
Summary of the method: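 Human PBMC from a CAPS patient or healthy control. For secretion, cells were cultured 16 h at 32°C or 37°C with DMSO or test compound, or with 100 ng/ml LPS for 16 h at 37°C, and IL-1β in conditioned media was measured by ELISA. For mRNA stability, cells got 10 ng/ml LPS for 3 h, then 1 µg/ml actinomycin D plus inhibitor, were lysed at 0–6 h and analysed by SYBR qPCR. Triplicates, ≥2 independent experiments.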

RA synovial fibroblasts = assay: IL-1β-induced responses in synovial fibroblasts from an RA patient; type: cell-based, human
Summary of the method: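 Synovial fibroblasts from an RA patient were preincubated 1 h with inhibitors, then given 10 ng/ml IL-1β for 3 h, with transcripts measured by qPCR. For mRNA stability, IL-1β was added for 3 h, then 1 µg/ml actinomycin D plus test compound or IKK2 inhibitor, with cells lysed at 0, 2, 4 or 6 h. For p-MK2 (Thr334) Western blot, cells had 1 h preincubation with 10 µM test compound before IL-1β. Triplicates, ≥2 independent experiments.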

[7] = tested on: LPS-induced production of TNF-α, IL-1β and IL-6; assay: LPS-induced cytokine production in various in vitro systems and animal models; type: cell-based
Summary of the method: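 U937 premonocytic cells, grown in RPMI 1640 with 10% FBS, were differentiated with 20 ng/ml PMA for 24 h. They were pretreated with vehicle or test compound, then stimulated with 100 ng/ml LPS for 4 h. TNF-α, IL-1β and IL-6 were measured in conditioned media.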

U937 cells = assay: LPS-stimulated phosphorylation of signaling proteins in U937 cells; type: cell-based, human
Summary of the method: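 U937 cells were differentiated into macrophages with 20 ng/ml PMA for 24 h. They were pretreated 1 h with vehicle (0.5% DMSO final) or test compound, then stimulated with 100 ng/ml LPS. Phosphorylation of signalling proteins was assessed by Western blotting, ELISA or MesoScale kits.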

Pharmacokinetics = assay: Pharmacokinetics; parameters: species or system mice, rats, and dogs; settings: in vivo
cardiac hERG channel = cardiac hERG channel (Homo sapiens, UniProt Q12809); assay: hERG channel inhibition
[8] = In vivo tolerability, 14 consecutive days oral gavage; settings: rat
[9] = 100 ng/ml LPS, inhibitor preincubated 1 h
[10] = 10 ng/ml IL-1β 3 h then actinomycin D

Chain of p38β (Q15759 whole entry): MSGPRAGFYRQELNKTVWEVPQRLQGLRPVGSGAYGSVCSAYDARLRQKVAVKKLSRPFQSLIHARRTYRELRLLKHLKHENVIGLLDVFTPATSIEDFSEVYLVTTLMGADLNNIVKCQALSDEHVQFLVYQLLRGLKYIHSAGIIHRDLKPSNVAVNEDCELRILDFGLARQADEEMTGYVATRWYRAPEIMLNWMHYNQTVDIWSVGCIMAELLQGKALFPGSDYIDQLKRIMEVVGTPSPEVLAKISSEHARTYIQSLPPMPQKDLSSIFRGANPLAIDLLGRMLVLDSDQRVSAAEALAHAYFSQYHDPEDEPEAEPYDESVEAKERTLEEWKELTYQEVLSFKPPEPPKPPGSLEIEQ
Chain of cardiac hERG channel (Q12809 whole entry): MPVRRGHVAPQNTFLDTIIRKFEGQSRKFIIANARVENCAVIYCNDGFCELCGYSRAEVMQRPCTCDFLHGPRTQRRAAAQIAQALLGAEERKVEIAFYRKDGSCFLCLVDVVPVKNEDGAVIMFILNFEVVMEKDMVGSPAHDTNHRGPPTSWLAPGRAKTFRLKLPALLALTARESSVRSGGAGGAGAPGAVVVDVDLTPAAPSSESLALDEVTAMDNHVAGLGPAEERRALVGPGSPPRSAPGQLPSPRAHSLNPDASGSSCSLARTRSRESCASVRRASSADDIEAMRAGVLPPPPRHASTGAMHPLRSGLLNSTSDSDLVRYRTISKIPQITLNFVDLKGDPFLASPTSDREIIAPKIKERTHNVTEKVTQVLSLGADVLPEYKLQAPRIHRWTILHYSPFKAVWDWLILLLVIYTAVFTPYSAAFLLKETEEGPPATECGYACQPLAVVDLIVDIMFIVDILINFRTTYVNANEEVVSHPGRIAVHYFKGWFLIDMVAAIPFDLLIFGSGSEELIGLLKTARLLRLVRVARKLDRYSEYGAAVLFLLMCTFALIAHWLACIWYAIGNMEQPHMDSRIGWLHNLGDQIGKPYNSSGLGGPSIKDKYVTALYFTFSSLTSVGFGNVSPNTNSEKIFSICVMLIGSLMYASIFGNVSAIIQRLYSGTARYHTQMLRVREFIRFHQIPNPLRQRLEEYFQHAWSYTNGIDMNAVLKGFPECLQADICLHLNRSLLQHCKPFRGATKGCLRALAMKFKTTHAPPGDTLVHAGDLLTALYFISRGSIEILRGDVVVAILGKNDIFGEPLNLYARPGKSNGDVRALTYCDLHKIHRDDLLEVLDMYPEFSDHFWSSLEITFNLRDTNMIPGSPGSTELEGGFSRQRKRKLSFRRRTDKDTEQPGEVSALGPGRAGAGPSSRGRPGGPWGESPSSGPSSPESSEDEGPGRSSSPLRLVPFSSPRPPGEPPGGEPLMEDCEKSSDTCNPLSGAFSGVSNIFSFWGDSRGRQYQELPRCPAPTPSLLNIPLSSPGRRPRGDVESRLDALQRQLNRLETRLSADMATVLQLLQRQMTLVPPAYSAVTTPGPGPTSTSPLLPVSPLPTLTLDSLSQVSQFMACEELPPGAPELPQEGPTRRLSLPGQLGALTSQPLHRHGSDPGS
Chain of p38α–PRAK (Q16539 whole entry): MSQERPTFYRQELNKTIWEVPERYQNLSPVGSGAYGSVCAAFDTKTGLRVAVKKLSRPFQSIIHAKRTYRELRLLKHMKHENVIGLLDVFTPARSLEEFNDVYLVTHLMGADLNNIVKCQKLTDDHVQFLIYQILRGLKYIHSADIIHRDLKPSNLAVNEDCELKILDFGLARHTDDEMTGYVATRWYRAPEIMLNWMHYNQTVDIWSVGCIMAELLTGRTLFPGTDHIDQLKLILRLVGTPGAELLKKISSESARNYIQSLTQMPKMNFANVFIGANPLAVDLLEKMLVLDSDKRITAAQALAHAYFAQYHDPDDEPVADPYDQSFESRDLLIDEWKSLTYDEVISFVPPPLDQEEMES
Chain of p38α–PRAK (Q8IW41 whole entry partner): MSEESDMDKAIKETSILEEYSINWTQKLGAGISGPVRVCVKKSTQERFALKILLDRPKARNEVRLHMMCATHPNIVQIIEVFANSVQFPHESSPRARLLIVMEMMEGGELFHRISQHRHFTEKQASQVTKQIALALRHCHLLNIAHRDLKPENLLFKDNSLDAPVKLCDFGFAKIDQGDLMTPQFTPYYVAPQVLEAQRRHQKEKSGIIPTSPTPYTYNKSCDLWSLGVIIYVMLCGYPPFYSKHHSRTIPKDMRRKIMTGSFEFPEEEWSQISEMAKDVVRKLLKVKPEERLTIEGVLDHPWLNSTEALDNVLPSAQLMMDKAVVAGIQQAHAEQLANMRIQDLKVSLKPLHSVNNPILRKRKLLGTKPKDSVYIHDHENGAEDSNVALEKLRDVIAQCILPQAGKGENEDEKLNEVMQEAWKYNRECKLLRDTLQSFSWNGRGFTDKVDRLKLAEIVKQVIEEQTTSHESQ

Compound: CNC(=O)c1ccc(C)c(-n2c(C)cc(OCc3ccc(F)cc3F)c(Br)c2=O)c1 [CDD-110, reference compound]
- paw swelling (SCW-induced arthritis): inhibited

Compound: Cc1ccc(-c2ccc3c(ccc4sc5c(c43)NC[C@@H](C)NC5=O)n2)cn1 [PF-3644022, reference compound]
- degradation of IL-1β mRNA (WT or NOMID BMMs): promoted the degradation
- degradation of TNF-α mRNA (WT or NOMID BMMs): promoted the degradation

Compound: Cc1cnc(-c2ccnc(C(C)(C)O)n2)cc1-n1c(C)cc(OCc2ncc(F)cc2F)c(Cl)c1=O [CDD-450]
- fold more potent in inhibiting p38α–MK2 than p38α–PRAK (p38α–PRAK): at least 700 ×
- fold more potent in inhibiting p38α–MK2 than p38α–ATF2 (p38α–ATF2): at least 700 ×
- stabilization of the p38α–MK2 complex (increased t1/2) relative to p38α–MK2 alone (p38α–MK2 complex): 47.5 ×
- potency differential for inhibiting the 193 kinases tested (193 kinases): > 350 ×
- cross-reactivity on p38β (p38β): crossed over
- NLRP3 expression ([1]; 100 ng/ml LPS): no effect
- IL-18 expression ([1]; 100 ng/ml LPS): no direct effect
- LPS-induced IL-1β mRNA expression [1, 9]: inhibited
- LPS-induced IL-6 mRNA expression [1, 9]: inhibited
- LPS-induced TNF-α mRNA expression [1, 9]: inhibited
- expression of NLRP3 interacting partners ASC, caspase-1 and NEK7 ([1]; not depicted): no effect
- LPS-stimulated MK2 phosphorylation at 15 and 30 min (MK2 phosphorylation): inhibited
- LPS-stimulated MK2 phosphorylation at 180 min (MK2 phosphorylation): little effect
- decay of NLRP3 mRNA (WT or NOMID BMMs): no effect
- degradation of IL-1β mRNA (WT or NOMID BMMs): promoted the degradation
- degradation of IL-6 mRNA (WT or NOMID BMMs): promoted the degradation
- IL-1β secretion by LPS-primed WT and NOMID BMMs (WT and NOMID BMMs): inhibited
- nigericin-induced activation of caspase-1 (fluorescent foci) [2]: no effect
- cytotoxicity [3]: not cytotoxic
- persistence of efficacy in blocking LPS-induced TNF-α expression after dosing [4]: up to 4 wk
- tolerability of concomitant exposure to CDD-450 chow and tamoxifen ([5]; WT mice): not well tolerated
- body weight of WT mice, CDD-450 chow versus normal chow ([5]; no tamoxifen): gained body weight undistinguishably
- body weight of WT mice, CDD-450 chow plus tamoxifen, compared with normal chow ([5]; tamoxifen for 2 wk): lost body weight
- body weight loss of NOMID^c mice versus untreated NOMID^c mice (NOMID^c mice): lost significantly less body weight
- increased number of osteoclasts on trabecular and cortical bone surfaces (NOMID^c mice): prevented
- skin lesions and death over the 7-wk period (NOMID^c mice; untreated: ∼35% skin lesions, 20% died): neither occurred
- in vitro osteoclast formation induced by RANKL (WT BMMs): inhibited
- IL-1β mRNA instability in human PBMC ([6]; 10 ng/ml LPS 3 h then actinomycin D): promoted
- LPS-stimulated IL-1β secretion by healthy control PBMC ([6]; 100 ng/ml LPS 16 h at 37°C): reduced
- IL-1β secretion by CAPS PBMC ([6]; 16 h at 32°C, spontaneous): reduced
- degradation of TNF-α mRNA induced by LPS in human PBMC ([6]; not depicted): accentuated
- IL-1β mRNA levels induced by IL-1β (RA synovial fibroblasts; 10 ng/ml IL-1β 3 h): decreased
- degradation of TNF-α mRNA induced by IL-1β (RA synovial fibroblasts; [10]): accentuated
- loss of IL-1β transcripts (RA synovial fibroblasts; [10]): accelerated
- MK2 phosphorylation induced by IL-1β (RA synovial fibroblasts; 10 µM CDD-450, 10 ng/ml IL-1β): blocked
- IC50 ([7]; read-out: IC50, LPS-induced production of IL-1β): 1 to 10 nM
- IC50 ([7]; read-out: IC50, LPS-induced production of IL-6): ~100 nM
- IC50 ([7]; read-out: IC50, LPS-induced production of TNF-α): 1 to 10 nM
- LPS activation of the ERK1/2 pathway (U937 cells): no inhibitory effect
- LPS activation of the JNK pathway (U937 cells): no inhibitory effect
- MK2 phosphorylation induced by LPS (U937 cells): blocked
- joint destruction, 3D µCT reconstruction (SCW-induced arthritis; 5 mg/kg CDD-450 2×/day): joint protective effects
- paw swelling (SCW-induced arthritis): inhibited
- bone mineral density (SCW-induced arthritis; µCT at day 21): preserved
- half-life (Pharmacokinetics): long
- volume of distribution (Pharmacokinetics): high
- oral bioavailability (Pharmacokinetics; po): high
- inhibition of the cardiac hERG channel (cardiac hERG channel): did not inhibit
- well tolerated exposure relative to the predicted Cmax efficacious exposure [8]: > 30 ×

Compound: CN1CCN(c2cc(C(=O)Nc3ccc4c(c3)-c3c(c(C(N)=O)nn3-c3ccc(F)cc3)CC4)c(Cl)cn2)CC1 [PHA-408, reference compound]
- NLRP3 expression ([1]; 100 ng/ml LPS): decreased
- IL-18 expression ([1]; 100 ng/ml LPS): decreased
- LPS-induced IL-1β mRNA expression [1, 9]: inhibited
- IL-1β secretion by LPS-primed WT and NOMID BMMs (WT and NOMID BMMs): inhibited
